Reference: ChEMBL document CHEMBL5036380, “New Highly Potent NLRP3 Inhibitors: Furanochalcone Velutone F Analogues” (ACS Med Chem Lett, 2022)
The source made the active and inactive calls. No cut-off for these calls is given here.

tested on: THP-1; assay: Cytotoxicity against human THP-1 cells assessed as reduction in cell viability at 0.05 to 6.4 uM measured after 90 mins by CCK8 assay; format: cell-based; conditions: thp-1, 1.5 h, dose 0.05-6.4 µM
How it was run: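 THP-1 cells preincubated with compound (0.05–6.4 μM) for 1.5 h; viability read by CCK8 assay.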

Structure (SMILES)	Activity
COc1cc(-c2ccccc2S(C)(=O)=O)c(OC)cc1/C=C/C(=O)c1ccc(F)cc1	Non-Toxic
COc1c(/C=C/C(=O)c2ccc(F)cc2)cc(OC)c2occc12	Non-Toxic
COc1cc(-c2ccccc2NS(C)(=O)=O)c(OC)cc1/C=C/C(=O)c1ccc(F)cc1	Non-Toxic

tested on: THP-1; assay: Antiinflammatory activity in human THP-1 cells assessed as inhibition of LPS-induced IL-1beta secretion in LPS stimulation for 3 hrs followed by pretreatment for 40 min before induced with nigericin for 40 min measured by ELISA; format: functional; conditions: time 80 min; 1.333 h
How it was run: (§1)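 THP-1 cells (2 × 10^5 cells/mL) differentiated with PMA (100 ng/mL) for 24 h. Next day, primed with LPS (1 μg/mL) for 3 h, then compound for 40 min, then nigericin (10 μM) for 40 min. IL-1β in supernatant measured by ELISA; % inhibition as mean ± SD of three independent experiments. The single-concentration screen used 2 μM.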

Structure (SMILES)	Activity
COc1cc(-c2ccccc2S(C)(=O)=O)c(OC)cc1/C=C/C(=O)c1ccc(F)cc1	0.325 µM
COc1c(/C=C/C(=O)c2ccc(F)cc2)cc(OC)c2occc12	0.656 µM
COc1cc(-c2ccccc2NS(C)(=O)=O)c(OC)cc1/C=C/C(=O)c1ccc(F)cc1	0.407 µM

tested on: THP-1; assay: Antiinflammatory activity in human THP-1 cells assessed as inhibition of LPS-induced IL-1beta secretion in LPS stimulation for 3 hrs followed by pretreatment at 2uM for 40 min before induced with nigericin for 40 min measured by ELISA; format: functional; conditions: THP-1, 1.333 h, time 80 min; how it was run: as §1

Structure (SMILES)	inhibition at 2 µM
C=CC(=O)N(Cc1cc(OC)c2occc2c1OC)c1ccccc1	31.8%
COc1c(/C=C/C(=O)C2CC2)cc(OC)c2occc12	8.7%
COc1c(/C=C/C(=O)c2ccc(C(F)(F)F)cc2)cc(OC)c2occc12	50%
COc1c(/C=C/C(=O)c2ccccc2N)cc(OC)c2occc12	19.8%
COc1cc(-c2ccccc2S(C)(=O)=O)c(OC)cc1/C=C/C(=O)c1ccc(F)cc1	102%
C=CC(=O)N(Cc1cc(OC)c2occc2c1OC)c1ccc(F)cc1	15%
COc1c(/C=C/C(=O)c2cccc(O)c2)cc(OC)c2occc12	60.5%
COc1c(CCC(=O)c2cccc(Br)n2)cc(OC)c2occc12	10.7%
COc1cc(C(=O)/C=C/c2cc(OC)c3occc3c2OC)cc(OC)c1OC	42%
COc1c(/C=C/C(=O)c2ccccc2F)cc(OC)c2occc12	50.4%
COc1c(/C=C/C(=O)c2cccc(C(F)(F)F)n2)cc(OC)c2occc12	32.4%
COc1c(/C=C/C(=O)c2ccco2)cc(OC)c2occc12	32.8%
COc1c(/C=C/C(=O)c2ccc[nH]2)cc(OC)c2occc12	10.3%
COc1c(/C=C/C(=O)c2ccc(Cl)cn2)cc(OC)c2occc12	20.3%
COc1cc(NS(=O)(=O)C2CC2)c(OC)cc1/C=C/C(=O)c1ccc(F)cc1	24.8%
COc1c(/C=C/C(=O)c2cccc(C(F)(F)F)c2)cc(OC)c2occc12	64.7%
COc1c(/C=C/C(=O)c2cccc(N)c2)cc(OC)c2occc12	58.8%
COc1c(/C=C/C(=O)c2cccc(C)c2)cc(OC)c2occc12	75%

Structure (SMILES)	inhibition at 2 µM
COc1c(/C=C/C(=O)c2ccc3ccccc3n2)cc(OC)c2occc12	32.1%
COc1cc(-c2ccoc2)c(OC)cc1/C=C/C(=O)c1ccc(F)cc1	38.5%
COc1c(/C=C/C(=O)Nc2ccccc2)cc(OC)c2occc12	7.4%
COc1ccc(OC)c(/C=C/C(=O)c2ccc(F)cc2)c1	91.1%
COc1c(/C=C/C(=O)O)cc(OC)c2occc12	5.2%
COc1c(/C=C/C(=O)c2cccc(-c3ccccc3)n2)cc(OC)c2occc12	15.9%
COc1c(/C=C/C(=O)c2ccccc2)cc(OC)c2occc12	50.8%
COc1c(/C=C/C(=O)c2ccccn2)cc(OC)c2occc12	56.9%
COc1cc(/C=C/C(=O)c2ccc(F)cc2)c(OC)cc1C	80.6%
COc1c(/C=C/C(=O)c2ccc(F)cc2)cc(OC)c2occc12	88.2%
COc1c(/C=C/C(=O)c2cccc(-c3cccs3)n2)cc(OC)c2occc12	15.9%
COc1cc(-c2ccccc2NS(C)(=O)=O)c(OC)cc1/C=C/C(=O)c1ccc(F)cc1	101%
COc1c(/C=C/C(=O)c2ccc(Br)cc2)cc(OC)c2occc12	50.1%
COc1c(/C=C/C(=O)c2ccc(C#N)cc2)cc(OC)c2occc12	27.6%
CC(C)(O)c1coc(S(=O)(=O)NC(=O)Nc2c3c(cc4c2CCC4)CCC3)c1	106%
COc1c(/C=C/C(=O)c2cccc(F)c2)cc(OC)c2occc12	51.4%
COc1c(/C=C/C(=O)c2cccc(Br)n2)cc(OC)c2occc12	67.7%
COc1c(C(=O)/C=C/c2ccccc2)cc(OC)c2occc12	15.5%

same assay, conditions: time 80.0 min

Structure (SMILES)	inhibition
COc1c(/C=C/C(=O)Nc2cccc(C(F)(F)F)c2)cc(OC)c2occc12	inactive
COc1cc(-c2cn[nH]c2)c(OC)cc1/C=C/C(=O)c1ccc(F)cc1	inactive
COc1c(/C=C/C(=O)c2ccc(N)cc2)cc(OC)c2occc12	inactive
COc1cc(-c2ccsc2)c(OC)cc1/C=C/C(=O)c1ccc(F)cc1	inactive
COc1cc(-c2cc(F)cc(F)c2)c(OC)cc1/C=C/C(=O)c1ccc(F)cc1	inactive
COc1c(CCC(=O)c2ccccc2)cc(OC)c2occc12	inactive
COc1cc(-c2cccc(Cl)c2)c(OC)cc1/C=C/C(=O)c1ccc(F)cc1	inactive
C=CC(=O)N(Cc1cc(OC)c2occc2c1OC)c1cccc(C(F)(F)F)c1	inactive
COc1c(/C=C/C(=O)Nc2ccc(F)cc2)cc(OC)c2occc12	inactive
COc1c(CCC(=O)c2cccc(C(F)(F)F)c2)cc(OC)c2occc12	inactive
COc1cc(/C=C/C(=O)c2ccc(F)cc2)c(OC)cc1C=C(C)C	inactive
COc1c(/C=C/C(=O)Nc2cccc(Br)n2)cc(OC)c2occc12	inactive
COc1cc(-c2ccccc2C)c(OC)cc1/C=C/C(=O)c1ccc(F)cc1	inactive
COc1c(CCC(=O)c2ccc(F)cc2)cc(OC)c2occc12	inactive
COc1cc(NS(C)(=O)=O)c(OC)cc1/C=C/C(=O)c1ccc(F)cc1	inactive
C=CC(=O)N(Cc1cc(OC)c2occc2c1OC)c1cccc(Br)n1	inactive
COc1cncc(-c2cc(OC)c(/C=C/C(=O)c3ccc(F)cc3)cc2OC)c1	inactive

tested on: Spleen; assay: Downregulation of IL-1beta level in spleen of LPS treated C57BL/6J mouse at 10 mg/kg, iv measured after 6 hrs by ELISA; conditions: not given

Structure (SMILES)	Activity
COc1c(/C=C/C(=O)c2ccccc2)cc(OC)c2occc12	Active
